Experimental data as given in ChEMBL document CHEMBL1667763, “4-anilinoquinoline triazines: a novel class of hybrid antimalarial agents” (Eur J Med Chem, 2011).
Values after ≈ are worked out from the molar mass of the structure shown. Values belong to the compound of their own block, whether it stands above or below them. Active and inactive are the calls of the source. The rule behind the calls is not given here.

Key:
[1] = system: Plasmodium yoelii; test: Antimalarial activity against chloroquine-resistant Plasmodium yoelii N-67 infected in Swiss mouse assessed as suppression of parasitaemia level at 50 mg/kg, ip qd for 4 days; assay type: functional; details: route intraperitoneal
In short: (§1)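 Swiss mice (22±2 g), groups of five, inoculated with 1×10^6 P. yoelii N-67 parasitized RBC on day 0; compounds as aqueous suspension with a few drops Tween 80, given intraperitoneally in 0.2 mL once daily days 0–3. Parasitemia from thin blood smears days 4–6, group mean % suppression vs untreated controls; survivors counted on day 28.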

[2] = Inhibition of beta-hematin formation after 16 hrs; assay type: functional
In short: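 Plasma came from male Swiss mice (15–20 g) infected with 1 × 10⁵ infected RBCs. Blood was drawn at 50% parasitemia by cardiac puncture into 2.0% citrate and spun at 4 °C. Hemin substrate ([…]) and compound were incubated in 100 mM acetate buffer, pH 5.1, at 37 °C for 16 h with shaking. The pellet was washed in SDS buffers. IC50 was the mean of three experiments in triplicate.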

[3] = system: Plasmodium falciparum; test: Antimalarial activity against chloroquine-sensitive Plasmodium falciparum 3D7 infected in erythrocytes after 72 hrs by syber green 1 assay; details: 3D7, 72 h
[4] = system: Plasmodium falciparum 3D7; test: Selectivity index, IC50 for african green monkey Vero cells to IC50 for Plasmodium falciparum 3D7
[5] = system: Plasmodium yoelii; test: Antimalarial activity against chloroquine-resistant Plasmodium yoelii N-67 infected in Swiss mouse assessed as mouse survival at 50 mg/kg, ip qd for 4 days; assay type: functional, organism-based; parameters: dose 50 mg/kg; in short: as §1
[6] = system: Plasmodium yoelii; test: Antimalarial activity against chloroquine-resistant Plasmodium yoelii N-67 infected in Swiss mouse assessed as mouse survival at 50 mg/kg, po qd for 4 days; assay type: functional, organism-based; parameters: dose 50 mg/kg
In short: as §1, with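 “orally” for “intraperitoneally”, “0.1” for “0.2”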

[7] = system: Plasmodium yoelii; test: Antimalarial activity against chloroquine-resistant Plasmodium yoelii N-67 infected in Swiss mouse assessed as suppression of parasitaemia level at 50 mg/kg, po qd for 4 days; assay type: functional
In short: as §1, with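 “orally” for “intraperitoneally”, “0.1” for “0.2”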

[8] = system: Plasmodium yoelii; test: Antimalarial activity against chloroquine-resistant Plasmodium yoelii N-67 infected in Swiss mouse assessed as suppression of parasitaemia level at 25 mg/kg, ip qd for 4 days; assay type: functional; details: route intraperitoneal; in short: as §1
[9] = system: Plasmodium yoelii; test: Antimalarial activity against chloroquine-resistant Plasmodium yoelii N-67 infected in Swiss mouse assessed as mouse survival at 25 mg/kg, ip qd for 4 days; assay type: functional, organism-based; parameters: dose 25 mg/kg; in short: as §1
[10] = system: Plasmodium yoelii; test: Antimalarial activity against chloroquine-resistant Plasmodium yoelii N-67 infected in Swiss mouse assessed as mouse survival at 100 mg/kg, po qd for 4 days; assay type: functional, organism-based; parameters: dose 100 mg/kg
In short: as §1, with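 “orally” for “intraperitoneally”, “0.1” for “0.2”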

[11] = system: Plasmodium yoelii; test: Antimalarial activity against chloroquine-resistant Plasmodium yoelii N-67 infected in Swiss mouse assessed as suppression of parasitaemia level at 100 mg/kg, po qd for 4 days; assay type: functional
In short: as §1, with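 “orally” for “intraperitoneally”, “0.1” for “0.2”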

Compound: Cc1ccc(Nc2nc(NCCCN3CCOCC3)nc(Nc3cccc(Nc4ccnc5cc(Cl)ccc45)c3)n2)cc1
- Activity [1]: 100%
- IC50 [2]: 2.7 mg/L (≈ 4.53 µM)
- IC50 [3]: 0.0346 µM
- Selectivity Index [4]: 321.48
- Activity [5]: inactive

Compound: Clc1ccc2c(Nc3cccc(Nc4nc(NCCCN5CCOCC5)nc(Nc5ccccc5)n4)c3)ccnc2c1
- IC50 [3]: 0.111 µM
- Selectivity Index [4]: 90.51

Compound: Nc1nc(Nc2ccccc2)nc(Nc2ccc(Nc3ccnc4cc(Cl)ccc34)cc2)n1
- IC50 [3]: 0.0415 µM
- Selectivity Index [4]: 132.63

Compound: CCN(CC)CCNc1nc(Nc2ccc(C)cc2)nc(Nc2ccc(Nc3ccnc4cc(Cl)ccc34)cc2)n1
- IC50 [3]: 0.0828 µM
- Selectivity Index [4]: 64.38

Compound: CCCCNc1nc(Nc2ccccc2)nc(Nc2cccc(Nc3ccnc4cc(Cl)ccc34)c2)n1
- Activity [1]: 100%
- IC50 [2]: 2.55 mg/L (≈ 4.99 µM)
- IC50 [3]: 0.0263 µM
- Selectivity Index [4]: 156.25
- Activity [5]: inactive

Compound: CCN1CCN(c2nc(Nc3ccc(C)cc3)nc(Nc3ccc(Nc4ccnc5cc(Cl)ccc45)cc3)n2)CC1
- IC50 [3]: 0.0119 µM
- Selectivity Index [4]: 35.61

Compound: CNc1nc(Nc2ccc(Nc3ccnc4cc(Cl)ccc34)cc2)nc(Nc2ccccc2C)n1
- IC50 [3]: 0.0376 µM
- Selectivity Index [4]: 240.35

Compound: Cc1ccc(Nc2nc(N)nc(Nc3ccc(Nc4ccnc5cc(Cl)ccc45)cc3)n2)cc1
- IC50 [3]: 0.0119 µM
- Selectivity Index [4]: 134.89

- IC50 [2]: 3.65 mg/L (≈ 11.4 µM)
Compound: CCN(CC)CCCC(C)Nc1ccnc2cc(Cl)ccc12 (centres undefined) [CHLOROQUINE]

Compound: CCN(CC)CCNc1nc(Nc2ccc(Nc3ccnc4cc(Cl)ccc34)cc2)nc(N2CCCCC2)n1
- IC50 [3]: 0.0388 µM
- Selectivity Index [4]: 59.71

Compound: Cc1ccccc1Nc1nc(N)nc(Nc2ccc(Nc3ccnc4cc(Cl)ccc34)cc2)n1
- IC50 [3]: 0.0296 µM
- Selectivity Index [4]: 163.54

Compound: CCN(CC)CCNc1nc(Nc2ccccc2)nc(Nc2ccc(Nc3ccnc4cc(Cl)ccc34)cc2)n1
- IC50 [3]: 0.0604 µM
- Selectivity Index [4]: 79.47

Compound: CCN1CCN(c2nc(Nc3ccc(Nc4ccnc5cc(Cl)ccc45)cc3)nc(Nc3ccccc3C)n2)CC1
- IC50 [3]: 0.102 µM
- Selectivity Index [4]: 2.58

Compound: Clc1ccc2c(Nc3ccc(Nc4nc(NC5CCCCC5)nc(N5CCCCC5)n4)cc3)ccnc2c1
- IC50 [3]: 0.313 µM
- Selectivity Index [4]: 189.52

Compound: CCN(CC)CCNc1nc(Nc2ccccc2)nc(Nc2cccc(Nc3ccnc4cc(Cl)ccc34)c2)n1
- IC50 [3]: 0.292 µM
- Selectivity Index [4]: 135.37

Compound: CCCCNc1nc(Nc2ccc(Nc3ccnc4cc(Cl)ccc34)cc2)nc(Nc2ccccc2C)n1
- Activity [1]: 100%
- IC50 [2]: 2.96 mg/L (≈ 5.64 µM)
- IC50 [3]: 0.0315 µM
- Selectivity Index [4]: 821.15
- Activity [5]: inactive

Compound: CCCCNc1nc(Nc2ccc(C)cc2)nc(Nc2ccc(Nc3ccnc4cc(Cl)ccc34)cc2)n1
- IC50 [3]: 0.0445 µM
- Selectivity Index [4]: 101.03

Compound: Clc1ccc2c(Nc3ccc(Nc4nc(NCc5ccccc5)nc(Nc5ccccc5)n4)cc3)ccnc2c1
- IC50 [3]: 0.0336 µM
- Selectivity Index [4]: 151.04

Compound: CCN1CCN(c2nc(Nc3ccccc3)nc(Nc3ccc(Nc4ccnc5cc(Cl)ccc45)cc3)n2)CC1
- Activity [1]: 100%
- IC50 [2]: 2.69 mg/L (≈ 4.87 µM)
- IC50 [3]: 0.00592 µM
- Selectivity Index [4]: 192.66
- Activity [5]: inactive

Compound: CNc1nc(Nc2ccccc2)nc(Nc2ccc(Nc3ccnc4cc(Cl)ccc34)cc2)n1
- IC50 [3]: 0.019 µM
- Selectivity Index [4]: 290.68

Compound: CN1CCN(c2nc(Nc3ccc(Nc4ccnc5cc(Cl)ccc45)cc3)nc(N3CCCCC3)n2)CC1
- IC50 [3]: 0.0348 µM
- Selectivity Index [4]: 106.35

Compound: CCN(CC)CCNc1nc(Nc2ccc(Nc3ccnc4cc(Cl)ccc34)cc2)nc(Nc2ccccc2C)n1
- IC50 [3]: 0.0261 µM
- Selectivity Index [4]: 136.49

Compound: CCCCNc1nc(Nc2ccccc2)nc(Nc2ccc(Nc3ccnc4cc(Cl)ccc34)cc2)n1
- Activity [1]: 100%
- IC50 [2]: 3.08 mg/L (≈ 6.03 µM)
- IC50 [3]: 0.0185 µM
- Selectivity Index [4]: 287.22
- Activity [5]: inactive

Compound: Cc1ccccc1Nc1nc(NCc2ccccc2)nc(Nc2ccc(Nc3ccnc4cc(Cl)ccc34)cc2)n1
- IC50 [3]: 0.0278 µM
- Selectivity Index [4]: 2129.68

Compound: Cc1ccc(Nc2nc(Nc3cccc(Nc4ccnc5cc(Cl)ccc45)c3)nc(N3CCN(C)CC3)n2)cc1
- IC50 [3]: 0.0432 µM
- Selectivity Index [4]: 226.18

Compound: Clc1ccc2c(Nc3ccc(Nc4nc(Nc5ccccc5)nc(NC5CCCCC5)n4)cc3)ccnc2c1
- IC50 [3]: 0.0648 µM
- Selectivity Index [4]: 76.97

Compound: CNc1nc(Nc2ccc(C)cc2)nc(Nc2ccc(Nc3ccnc4cc(Cl)ccc34)cc2)n1
- Activity [1]: 100%
- IC50 [2]: 3.16 mg/L (≈ 6.54 µM)
- IC50 [3]: 0.00641 µM
- Selectivity Index [4]: 491.91
- Activity [5]: inactive

Compound: Cc1ccc(Nc2nc(NCc3ccccc3)nc(Nc3ccc(Nc4ccnc5cc(Cl)ccc45)cc3)n2)cc1
- IC50 [3]: 0.0635 µM
- Selectivity Index [4]: 79.44

Compound: Cc1ccc(Nc2nc(NCCCN3CCOCC3)nc(Nc3ccc(Nc4ccnc5cc(Cl)ccc45)cc3)n2)cc1
- Activity [1]: 100%
- IC50 [2]: 2.85 mg/L (≈ 4.78 µM)
- IC50 [3]: 0.00703 µM
- Selectivity Index [4]: 610.98
- Activity [5]: inactive

Compound: Cc1ccccc1Nc1nc(Nc2ccc(Nc3ccnc4cc(Cl)ccc34)cc2)nc(NC2CCCCC2)n1
- IC50 [3]: 0.163 µM
- Selectivity Index [4]: 449.8

Compound: CCN1CCN(c2nc(Nc3ccc(Nc4ccnc5cc(Cl)ccc45)cc3)nc(N3CCCCC3)n2)CC1
- Activity [1]: 100%
- Activity [6]: inactive
- Activity [7]: 100%
- Activity [8]: 100%
- Activity [9]: inactive
- IC50 [2]: 2.79 mg/L (≈ 5.13 µM)
- IC50 [3]: 0.0297 µM
- Selectivity Index [4]: 124.85
- Activity [10]: Active
- Activity [11]: 100%
- Activity [5]: Active

Compound: Clc1ccc2c(Nc3ccc(Nc4nc(NCCCN5CCOCC5)nc(Nc5ccccc5)n4)cc3)ccnc2c1
- Activity [1]: 100%
- Activity [8]: 100%
- Activity [9]: inactive
- IC50 [2]: 2.98 mg/L (≈ 5.12 µM)
- IC50 [3]: 0.00301 µM
- Selectivity Index [4]: 154.29
- Activity [10]: inactive
- Activity [11]: 100%
- Activity [5]: Active

Compound: Clc1ccc2c(Nc3ccc(Nc4nc(NCCCN5CCOCC5)nc(N5CCCCC5)n4)cc3)ccnc2c1
- Activity [1]: 100%
- Activity [6]: inactive
- Activity [7]: 100%
- Activity [8]: 100%
- Activity [9]: inactive
- IC50 [2]: 2.71 mg/L (≈ 4.72 µM)
- IC50 [3]: 0.0231 µM
- Selectivity Index [4]: 170.18
- Activity [10]: Active
- Activity [11]: 100%
- Activity [5]: Active

Compound: Clc1ccc2c(Nc3ccc(Nc4nc(NCc5ccccc5)nc(N5CCCCC5)n4)cc3)ccnc2c1
- IC50 [3]: 0.235 µM
- Selectivity Index [4]: 98.42

Compound: Cc1ccccc1Nc1nc(NCCCN2CCOCC2)nc(Nc2ccc(Nc3ccnc4cc(Cl)ccc34)cc2)n1
- IC50 [3]: 0.0134 µM
- Selectivity Index [4]: 418.75

Compound: CN1CCN(c2nc(Nc3ccccc3)nc(Nc3cccc(Nc4ccnc5cc(Cl)ccc45)c3)n2)CC1
- IC50 [3]: 0.0472 µM
- Selectivity Index [4]: 223.4

Compound: Cc1ccc(Nc2nc(Nc3ccc(Nc4ccnc5cc(Cl)ccc45)cc3)nc(NC3CCCCC3)n2)cc1
- IC50 [3]: 0.074 µM
- Selectivity Index [4]: 137.42

Compound: CN1CCN(c2nc(Nc3ccccc3)nc(Nc3ccc(Nc4ccnc5cc(Cl)ccc45)cc3)n2)CC1
- IC50 [3]: 0.00585 µM
- Selectivity Index [4]: 92.06

Compound: CCN1CCN(c2nc(Nc3ccc(C)cc3)nc(Nc3cccc(Nc4ccnc5cc(Cl)ccc45)c3)n2)CC1
- IC50 [3]: 0.041 µM
- Selectivity Index [4]: 229.5

Compound: Cc1ccccc1Nc1nc(Nc2ccc(Nc3ccnc4cc(Cl)ccc34)cc2)nc(N2CCN(C)CC2)n1
- IC50 [3]: 0.0189 µM
- Selectivity Index [4]: 16.33

Compound: Cc1ccc(Nc2nc(Nc3ccc(Nc4ccnc5cc(Cl)ccc45)cc3)nc(N3CCN(C)CC3)n2)cc1
- IC50 [3]: 0.0124 µM
- Selectivity Index [4]: 36.39

Compound: CCN1CCN(c2nc(Nc3ccccc3)nc(Nc3cccc(Nc4ccnc5cc(Cl)ccc45)c3)n2)CC1
- IC50 [3]: 0.0601 µM
- Selectivity Index [4]: 90.51
